Screening results deposited in PubChem BioAssay by several laboratories.
In the library only some 12% were active in any assay of this set; here they are far more common.
Diaphorase inh: counter-screen for diaphorase-based assays: diaphorase inhibitors and chemical oxidizers; diaphorase resazurin-to-resorufin fluorescence, NADH, 16 min; bacterial (C. kluyveri) enzyme, not human; inhibition, % at 20 µM; hit rate 0.69% among 190,000; AID 1217;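 active = primary screen inhibition at 20 µM above a set limit, cut at about 50% in these data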;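 also: plate controls were DMSO with full reaction for no effect and wells lacking NADH for full effect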
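Test system: diaphorase enzyme from Clostridium kluyveri; amount: diaphorase at 0.14 U/mL in enzyme working solution; detection: fluorescence of resorufin formed from resazurin, Ex 544/Em 590 nm; times: reaction incubation of 16 min at room temperature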
Cl transport mod: KCC2 (human) Cl- transport modulation. Q9H2X9. KCC2 cells, thallium flux FluoZin-2 fluorescence. B-score of Tl+ flux slope (higher = more flux/activation; lower = inhibition) at 10 µM. hit rate 2.2% among 190,000;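 active = thallium flux slope and its plate-corrected score both differing from the plate sample mean at a set confidence after two filtering rounds, in either direction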;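 also: slope of fluorescence scaled to starting intensity during 10 to 20 s after thallium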
Lmaj promast: Leishmania major promastigote growth inhibition. hit rate 9% among 200,000. inhibition, % at 10 µM. Leishmania major promastigotes, resazurin fluorescence viability. AID 1063; in the data active = inhibition above about 50%;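 also: promastigotes grown with compound for 44 hours at 28 °C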
ROMK mod: modulators of human ROMK potassium channel; P48048; Tet-inducible ROMK, thallium flux fluorescence; actives lie on both sides; B-score at 10 µM; hit rate 2% among 130,000; AID 1918;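 active = signal ratio slope over the read window, or its plate-corrected B-score, at least 3 SD from the plate mean, either direction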;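 also: B-score of the F/F0 ratio slope over 7 to 12 s after thallium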
Diaph act CS: activates diaphorase or chemically reduces, flagging diaphorase assay artifacts | activation factor at 20 µM | hit rate 0.005% among 190,000 | AID 1229 | Diaphorase/resazurin coupled assay, resorufin fluorescence, 16 min; active compounds read high; 1 = vehicle wells, 0 = NADH-free wells;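 active = diaphorase activity raised at least twofold by the compound at 20 µM; inactive = activation factor below 2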
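Material: purified diaphorase enzyme from Clostridium kluyveri; Also added: 0.114 mM NADH and 0.1 mM resazurin, final amounts; Doses: single compound dose of 20 µM, 1% DMSO final; Times: 16 min enzyme reaction, ambient temperature; Detection: resorufin fluorescence, excitation 544 nm, emission 590 nm; Measure: increased resorufin signal from activators or reducing compounds.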
WT yeast gro inh: growth inhibition of WT yeast, mitochondrial fusion screen | hit rate 2.1% among 190,000 | inhibition, % at 10 µM | mitochondrial fusion phenotypic screen, WT strain; in the data active = inhibition above about 58%; tested in S. cerevisiae
* hit, by the source's call; i = inactive; / = no result given.

SMILES	Diaphorase inh	Cl transport mod	Lmaj promast	ROMK mod	Diaph act CS	WT yeast gro inh
CN(C)CCNC(C(=O)Nc1cccc(C(F)(F)F)c1)c1ccccc1 (stereo not given)	8	0.082	-1	-1.9	0.9	4
OC(COc1ccccc1)CN1CCN(Cc2ccc3c(c2)OCO3)CC1 (stereo not given)	-13	-2.6	85*	-0.56	1.1	-7
Cc1nc(S(=O)(=O)N(C)c2ccccc2)c(C#N)c(C)c1Cl	1	-0.93	72*	-0.73	1	0
OC(CNCCC(c1ccccc1)c1ccccc1)COc1ccccc1 (stereo not given)	-5	0.91	43	-2.4	1	74*
Cc1cc(C)c(C)c(S(=O)(=O)Nc2ccc(OCC(=O)O)cc2)c1C	9	-0.62	2	/	0.9	3
CCCCOC(=O)c1ccc(NC(=S)NC(=O)c2c(Cl)cnn2CC)cc1	13	23*	5	/	0.9	19
COc1ccccc1NC(=O)COC(=O)C1CC1	3	-0.012	-9	0.38	1	-10
CN(CCCNC(=O)c1cccn2c(=O)c3ccccc3nc12)Cc1ccccc1	3	-0.68	100*	-1.4	1	-2
O=C(Nc1cccc(-c2csc(-c3ccccc3)n2)c1)c1cccs1	23	/	82*	0.93	0.8	36
Cc1nc2c(-c3ccccc3)c(C)nn2c(N)c1-c1ccccc1	35	1	100*	/	0.6	74*
CCOC(=O)C(CC)(CCC(=O)O)c1csc(N)n1 (stereo not given)	15	/	-4	0.52	0.9	-3
CCOc1ccccc1OCc1nn2c(COc3ccccc3)nnc2s1	17	-1.2	10	/	0.8	20
Cc1ccc(C2CCN(C(=O)Nc3ccccc3)C2)cc1 (stereo not given)	15	-1.5	-1	/	0.8	12
O=C(O)c1ccccc1C(=O)NCCc1ccc(Cl)cc1	9	0.088	2	1.7	0.9	-2
COC(=O)c1ccc(Oc2cc(C)nc(NCc3ccccc3)n2)cc1	10	0.28	13	-2.6	0.9	29
CCC(c1nnc(SCC(=O)Nc2cc(Cl)ccc2C#N)n1C1CCCCC1)N(C)C (stereo not given)	11	-0.45	77*	-0.83	0.9	17
Cc1cc(C)cc(NS(=O)(=O)c2cnc(Cl)c(Cl)c2)c1	13	-0.6	82*	-1.1	0.9	5
O=C(CN1CCCC(O)C1)N1c2ccccc2Sc2ccc(C(F)(F)F)cc21 (stereo not given)	4	/	10	/	1	-3
O=C1COc2ccc(C(=O)CSc3ccccc3C(=O)O)cc2N1	/	-0.3	/	/	/	/
Cc1cc(C)cc(N(CC(=O)Nc2ccccc2-c2ccccc2)S(=O)(=O)c2ccccc2)c1	10	0.9	15	/	0.9	8
CCCC(Oc1ccc(Br)cc1)c1nc2c3cc(OC)c(OC)cc3nc(=S)n2[nH]1 (stereo not given)	29	-2.9	97*	-0.022	0.7	45
CCCCCC(=O)Nc1cccc(-c2nc3ncccc3o2)c1	20	-0.054	67*	-1.1	0.8	3
Cc1ccc(C2=NOC(=O)/C2=C\C=C\c2ccccc2)cc1	-4	0.24	100*	0.96	1	28
COc1ccc(N2CCN(Cc3nc4scc(-c5ccccc5)c4c(=O)[nH]3)CC2)cc1	21	-0.6	62*	-0.59	0.8	19
CCCN1CCC(=NNc2ccc(S(=O)(=O)N3CCOCC3)cc2[N+](=O)[O-])CC1	0	0.9	100*	0.96	1	-8
SMILES	Diaphorase inh	Cl transport mod	Lmaj promast	ROMK mod	Diaph act CS	WT yeast gro inh
CC1(C)SC(=S)N(NC(=O)Nc2cccc3ccccc23)C1N(O)C(=O)Nc1ccccc1 (stereo not given)	16	0.75	30	0.0083	0.8	33
Cc1csc2ncc(C(=O)N3CCCc4ccccc43)c(=O)n12	10	0.23	-6	/	0.9	-16
Cn1c(Cc2cccs2)nnc1SCC(=O)N1CCCc2ccccc21	6	-0.79	-2	/	0.9	-2
Cc1c(Cl)cccc1NC(=S)NC1CC1	12	1.1	82*	/	0.9	-24
CS(=O)(=O)N1CCN(c2ccccc2NC(=O)c2ccc(-c3ccc(Br)cc3)o2)CC1	26	1.4	53*	-0.083	0.7	17
COc1cc2c(cc1OC)C(c1ccccc1)N(S(C)(=O)=O)CC2 (stereo not given)	82*	0.032	-4	/	0.2	-12
